Experimental data: ChEMBL document CHEMBL1137569, “Pharmacomodulations around the 4-oxo-1,4-dihydroquinoline-3-carboxamides, a class of potent CB2-selective cannabinoid receptor ligands: consequences in receptor affinity and functionality” (J Med Chem, 2007)

Columns and labels:
Cannabinoid receptor 2 [1] = target: T1, Cannabinoid receptor 2 (Homo sapiens, UniProt P34972); assay: Displacement of [3H]CP-55940 from human CB2 receptor expressed in CHO cells; type: cell-based; design: concentration or dose not given beside the values
Summary of the method: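 Competitive radioligand binding on membranes from CHO cells expressing hCB2, with [3H]-CP-55,940 as tracer. Compounds were first screened at 10 µM. Ki at CB2 was then determined for those displacing more than 60% of specific binding.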

Cannabinoid receptor 2 [2] = target: T1, Cannabinoid receptor 2; assay: Inhibition of human CB2 receptor expressed in CHO cells; type: cell-based
Cannabinoid receptor 2 [3] = target: T1, Cannabinoid receptor 2; assay: Activity at human CB2 receptor expressed in CHO cells assessed as stimulated [35S]GTP-gamma-S binding relative to control; type: functional, cell-based; design: concentration or dose not given beside the values

T1 sequence (P34972 whole entry): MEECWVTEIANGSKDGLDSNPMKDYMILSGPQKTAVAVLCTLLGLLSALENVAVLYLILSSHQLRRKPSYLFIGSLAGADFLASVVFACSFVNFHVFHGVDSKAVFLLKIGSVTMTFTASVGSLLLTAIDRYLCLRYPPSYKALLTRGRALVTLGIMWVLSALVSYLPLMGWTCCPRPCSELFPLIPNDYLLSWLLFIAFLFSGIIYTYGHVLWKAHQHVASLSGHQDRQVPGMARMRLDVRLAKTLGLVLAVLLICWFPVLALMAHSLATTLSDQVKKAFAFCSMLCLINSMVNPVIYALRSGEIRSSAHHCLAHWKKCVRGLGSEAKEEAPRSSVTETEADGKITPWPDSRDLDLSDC

| SMILES | Activity (Cannabinoid receptor 2 [1]) | Ki (Cannabinoid receptor 2 [2]) | Activity (Cannabinoid receptor 2 [3]) |
| --- | --- | --- | --- |
| CC12CC3CC(C)(C1)CC(NC(=O)c1cn(Cc4ccc(Cl)cc4)c4ccccc4c1=O)(C3)C2 | 48.1% | – | – |
| O=C(c1cn(CCC2CCCCC2)c2ccccc2c1=O)c1cccc2ccccc12 | 78.5% | 1670 nM | – |
| CCCCCn1cc(C(=O)c2ccccc2)c(=O)c2ccccc21 | 94.5% | 446 nM | – |
| CCCCCn1cc(NC(=O)C23CC4CC(CC(C4)C2)C3)c(=O)c2ccccc21 | 99.9% | 25.5 nM | 120% |
| CCCCCn1cc(C(=O)NC23CC4CC(C)(CC(C)(C4)C2)C3)c(=O)c2cccnc21 | 102% | 23.5 nM | 124% |
| CCCCCn1cc(C(=O)NC2CCCc3ccccc32)c(=O)c2cc(Cl)ccc21 (racemic) [listing 1 of 2 here] | – | 506 nM | – |
| CCCCCn1cc(C(=O)NC(C)C23CC4CC(CC(C4)C2)C3)c(=O)c2cc(Cl)ccc21 (single isomer, unassigned; (-)) [listing 1 of 2 here] | 87.7% | – | 86.1% |
| CCCCCn1cc(C(=O)NC23CC4CC(C)(CC(C)(C4)C2)C3)c(=O)c2cccc(Cl)c21 | 98.7% | 27.4 nM | 187% |
| CCCCCn1cc(C(=O)c2ccc3cc(OC)ccc3c2)c(=O)c2ccccc21 | 44.1% | – | – |
| CCCCCn1cc(C(=O)NC(C)C23CC4CC(CC(C4)C2)C3)c(=O)c2ccc(Cl)cc21 (single isomer, unassigned; (+)) | – | 265 nM | – |
| CCCCCn1cc(C(=O)NC(C)C23CC4CC(CC(C4)C2)C3)c(=O)c2cc(Cl)ccc21 (single isomer, unassigned; (+)) | 97.2% | – | 76.7% |
| CCCCCn1cc(CNCC2CCCc3ccccc32)c(=O)c2ccccc21 (racemic) | 63.9% | > 4000 nM | – |
| CCCCCn1cc(C(=O)NC(C)C23CC4CC(CC(C4)C2)C3)c(=O)c2cc(Cl)ccc21 (single isomer, unassigned; (-)) [listing 2 of 2 here] | – | 235 nM | – |
| CCCCCn1cc(C(=O)NC2CCCc3ccccc32)c(=O)c2ccccc21 (single isomer, unassigned; (+)) | – | – | 183% |
| CCCCCn1cc(C(=O)c2ccc3ccccc3c2)c(=O)c2ccccc21 | 74.3% | 1290 nM | – |
| CCCCCn1c(-c2ccccc2)c(C(=O)NC23CC4CC(CC(C4)C2)C3)c(=O)c2ccccc21 | 94.9% | 338 nM | 26.5% |
| O=C(c1cn(CCCc2ccccc2)c2ccccc2c1=O)c1cccc2ccccc12 | 80.4% | > 2000 nM | – |
| CCCCCn1c(C)c(C(=O)NC(C)c2ccccc2)c(=O)c2ccccc21 (single isomer, unassigned; (-)) | 91.7% | 663 nM | 186% |

| SMILES | Activity (Cannabinoid receptor 2 [1]) | Ki (Cannabinoid receptor 2 [2]) | Activity (Cannabinoid receptor 2 [3]) |
| --- | --- | --- | --- |
| CCCCCn1c(C)c(C(=O)NC(C)c2cccc3ccccc23)c(=O)c2ccccc21 (single isomer, unassigned; (-)) | 70.4% | > 3000 nM | – |
| CCCCCn1cc(C(=O)NC(C)C23CC4CC(CC(C4)C2)C3)c(=O)c2ccc(Cl)cc21 (single isomer, unassigned; (-)) | 102% | – | 53.5% |
| CCCCCn1cc(C(=O)NC2CCCc3ccccc32)c(=O)c2cc(Cl)ccc21 (racemic) [listing 2 of 2 here] | 98.2% | – | 98.5% |
| O=C(NC12CC3CC(CC(C3)C1)C2)c1cn(CCN2CCOCC2)c2ccccc2c1=O | 101% | 152 nM | – |
| CCCCCn1cc(C(=O)NC2CCCc3ccccc32)c(=O)c2cc(Cl)ccc21 (single isomer, unassigned; (+)) | 92.8% | – | 124% |
| O=C(NCCc1ccccc1)c1cn(CCN2CCOCC2)c2ccccc2c1=O | 46.7% | – | – |
| CCCCCn1cc(C(=O)NC(C)C23CC4CC(CC(C4)C2)C3)c(=O)c2ccc(Cl)cc21 (racemic) | 102% | – | 56.3% |
| CCCCn1cc(C(=O)c2cccc3ccccc23)c(=O)c2ccccc21 | 77.7% | 1550 nM | – |
| O=C(c1cn(Cc2ccccc2)c2ccccc2c1=O)c1cccc2ccccc12 | 100% | 656 nM | – |
| CCCCCn1cc(C(=O)NC23CC4CC(C)(CC(C)(C4)C2)C3)c(=O)c2ccc(Cl)cc21 | 106% | 5.3 nM | 51.6% |
| CCCCCn1cc(C(=O)NC(C)C23CC4CC(CC(C4)C2)C3)c(=O)c2ccccc21 (stereo in doubt; 24) | – | 14 nM | – |
| CCCCCn1cc(C(=O)NC(C)C23CC4CC(CC(C4)C2)C3)c(=O)c2cc(Cl)ccc21 (racemic) | 81.8% | – | 97.3% |
| CCCCCn1cc(C(=O)NCC23CC4CC(CC(C4)C2)C3)c(=O)c2ccccc21 | 87.2% | 50.6 nM | 155% |
| CCCCCn1cc(CNCCc2ccccc2)c(=O)c2ccccc21 | 25.9% | > 4000 nM | – |
| CC12CC3CC(C)(C1)CC(NC(=O)c1cn(CCN4CCOCC4)c4ccccc4c1=O)(C3)C2 | 95.6% | 221 nM | 141% |
| CCCCCn1cc(C(=O)c2c3ccccc3cc3ccccc23)c(=O)c2ccccc21 | 76.5% | 1500 nM | – |
| CC12CC3CC(C)(C1)CC(NC(=O)c1cn(CCC4CCCCC4)c4ccccc4c1=O)(C3)C2 | 38.8% | – | 157% |
